Measured values reported in ChEMBL document CHEMBL1151961, “14,15-Epoxyeicosa-5,8,11-trienoic acid (14,15-EET) surrogates containing epoxide bioisosteres: influence upon vascular relaxation and soluble epoxide hydrolase inhibition” (J Med Chem, 2009).

Legend:
[1] = Vasorelaxant activity against U46619-induced contraction in bovine coronary artery ring at 10 uM treated after U46619 challenge; assay type: functional, Bos taurus; design: scale not given: the % may be the effect or the level left
[2] = Vasorelaxant activity against U46619-induced contraction in bovine coronary artery ring treated after U46619 challenge; assay type: functional, tissue-based; details: Bos taurus
How it was run: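 Bioassay run 3-5 times (n = 3-5); reported values are means, ±10% SD.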

[3] = molecular target: T1, Bifunctional epoxide hydrolase 2 (Homo sapiens, UniProt P34913); experiment: Inhibition of human recombinant soluble epoxide hydrolase expressed in baculovirus system assessed as appearance of 6-methoxynaphthaldehyde product by fluorescent-based assay
T1 sequence (P34913 whole entry): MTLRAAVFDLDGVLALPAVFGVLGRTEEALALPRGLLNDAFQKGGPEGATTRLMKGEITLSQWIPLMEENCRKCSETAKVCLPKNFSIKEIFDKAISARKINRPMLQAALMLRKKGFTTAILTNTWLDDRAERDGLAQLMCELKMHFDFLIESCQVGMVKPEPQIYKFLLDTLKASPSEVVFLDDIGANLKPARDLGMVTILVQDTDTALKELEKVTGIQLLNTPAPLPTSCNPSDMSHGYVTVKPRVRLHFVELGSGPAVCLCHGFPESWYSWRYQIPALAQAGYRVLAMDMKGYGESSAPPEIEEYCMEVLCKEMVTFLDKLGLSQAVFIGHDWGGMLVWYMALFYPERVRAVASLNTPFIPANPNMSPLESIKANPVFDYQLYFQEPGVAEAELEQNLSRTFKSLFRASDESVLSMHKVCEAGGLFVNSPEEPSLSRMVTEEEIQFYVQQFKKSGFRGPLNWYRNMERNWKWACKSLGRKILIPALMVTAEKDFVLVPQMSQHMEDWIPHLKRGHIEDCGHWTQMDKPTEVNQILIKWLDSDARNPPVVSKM

[4] = Vasorelaxant activity against U46619-induced contraction in bovine coronary artery ring at 10 uM treated after U46619 challenge; design: scale not given: the % may be the effect or the level left

Compound | EC50 ([2]; read-out: EC50) [µM] | IC50 [3] [µM] | EC50 ([2]; read-out: ED50 (the source's name)) [µM] | Activity [1] [%] | Activity [4] [%]
CCCCCCC(=O)NCCCC/C=C\CCCCCCC(=O)O | 6.1 | 0.079 |  | 64.5 | 
CCCCCNC(=S)NCCCC/C=C\CCCCCCC(=O)O | 1.5 | 0.77 |  | 99 | 
CCCCCNC(=O)NCCCCC#CCCC(=O)O | > 10 | 8.11 |  | 46 | 
CCCCCN(C)C(=O)NCCCC/C=C\CCCCCCC(=O)O | 3.2 | 1.45 |  | 88 | 
CCCCCCC(=O)N(C)CCCC/C=C\CCCCCCC(=O)O | 4.3 | 11.2 |  | 64.5 | 
CCCCCNC(=O)N(C)CCCC/C=C\CCCCCCC(=O)O | 7.6 | 0.0715 |  | 59 | 
CCCCNC(=O)NCCCCC/C=C\CCCCCCC(=O)OC | 4.6 | 0.152 |  | 84 | 
CCCCCc1ccc(CCCC/C=C\CCCCCCC(=O)O)o1 | > 10 | 7.15 |  | 11 | 
CCCCN(C)C(=O)C(=O)N(C)CCCC/C=C\CCCCCCC(=O)O | 4.4 | 17.6 |  | 70 | 
CCCCCNC(=O)OCCCC/C=C\CCCCCCC(=O)O | 9.3 | 3.48 |  | 53 | 
CCCCCOC(=O)NCCCC/C=C\CCCCCCC(=O)O | 8.3 | 2.83 |  | 64 | 
CCCCCNC(=O)NCCCC/C=C/CCCCCCC(=O)O | > 10 | 0.0485 |  | 29 | 
CCCCCCN(C)C(=O)CCCC/C=C\CCCCCCC(=O)O | > 10 | 13.9 |  | 12 | 
CCCCCNC(=O)NCCCC/C=C\CCC(=O)O | > 10 | 1.36 |  | 16 | 
CCCCCNC(=O)NCCCC/C=C\CCCCCCC(=O)O | 7.5 | 0.046 |  | 63 | 
CCCCCNC(=O)NCCCCCCC/C=C\CCCC(=O)O | 5.6 | 0.793 |  | 66 | 

The next lines start with results.

EC50 ([2]; read-out: EC50) [µM] | IC50 [3] [µM] | EC50 ([2]; read-out: ED50 (the source's name)) [µM] | Compound | Activity [1] [%] | Activity [4] [%]
4.9 | 0.066 |  | CCCCCCNC(=O)CCCC/C=C\CCCCCCC(=O)O | 74 | 
 |  | 2.2 | CCCCC[C@@H]1O[C@@H]1C/C=C\C/C=C\C/C=C\CCCC(=O)O (relative stereo) |  | 85
3.5 | 0.016 |  | CCCCCCNC(=O)NCCC/C=C\CCCCCCC(=O)O | 86 | 
2.3 | 11.1 |  | CCCCCN(C)C(=O)N(C)CCCCCCCC#CCCCC(=O)O | 77.5 | 
> 10 | 0.688 |  | CCCCCC1CN=C(CCCC/C=C\CCCCCCC(=O)OC)O1 (stereo unspecified) | 33 | 
1.7 | 19 |  | CCCCCCC(=O)N(CCCC/C=C\CCCCCCC(=O)O)C(C)C | 100 | 
3.2 | 8.48 |  | CCCCCN(C)C(=O)N(C)CCCC/C=C\CCCCCCC(=O)O | 83 | 
> 10 | 2.6 |  | CCNC(=O)NCCCC/C=C\CCCCCCCCCC(=O)O | 50 | 
6.2 | 17.8 |  | CCCCCc1cn(CCCC/C=C\CCCCCCC(=O)[O-])nn1.[Na+] | 65 | 
3.7 | 1.37 |  | CCCCCNC(=O)NOCCC/C=C\CCCCCCC(=O)O | 87 | 
1.7 | 58.7 |  | CCCCNC(=O)C(=O)NCCCC/C=C\CCCCCCC(=O)O | 89 | 
3.1 | 0.043 |  | CCCCCNC(=O)NCCCCC#CCCCCCCC(=O)O | 62 | 
5.7 | 0.272 |  | CCCCCCC(=O)NCCCCCCCC#CCCCC(=O)O | 69 | 
